In brackets after ≈: the same amount, converted by molar mass.
How the values were obtained:
Format in all cases: functional
[1] = tested on: Mycobacterium tuberculosis; assay: Antimycobacterial activity against Mycobacterium tuberculosis H37Rv after 30 days by serial dilution technique
Outline: (§1)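 H37Rv kept on L–J medium at 37 °C. Inoculum made by homogenizing growth with glass beads in Tween-albumin Middlebrook 7H9, letting large particles settle, and adjusting the supernatant to 3 ×10⁸ CFU by McFarland standard, with CFU/mL checked by plating. 0.1 mL went onto L–J slants with Gruft supplement holding serially diluted compound. Incubated 37 °C, read at 14, 21, 30 days. MIC was the lowest concentration with clear tubes; triplicate.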

[2] = tested on: Mycobacterium tuberculosis; assay: Antimycobacterial activity against Mycobacterium tuberculosis H37Rv after 21 days by serial dilution technique; settings: 504 h; outline: as §1
[3] = tested on: Mycobacterium tuberculosis; assay: Antimycobacterial activity against Mycobacterium tuberculosis H37Rv after 14 days by serial dilution technique; settings: 336 h; outline: as §1

SMILES	MIC [1]	MIC [2]	MIC [3]
CCOC(=O)C1=C(Nc2cccc(C)c2)N=CN2CCN=C12	> 200 µg/mL	> 200 µg/mL	> 200 µg/mL
CCOC(=O)C1=C(Nc2ccc(Br)cc2)N=C(c2ccccc2)N2CCN=C12	> 200 µg/mL	100 µg/mL (≈ 228 µM)	100 µg/mL (≈ 228 µM)
CCOC(=O)C1=C(Nc2ccc(C)cc2)N=C(c2ccccc2)N2CCN=C12	> 200 µg/mL	100 µg/mL (≈ 267 µM)	100 µg/mL (≈ 267 µM)
CCOC(=O)C1=C(NCc2ccccc2)N=C(c2ccccc2)N2CCN=C12	> 200 µg/mL	> 200 µg/mL	> 200 µg/mL
CCOC(=O)C1=C(Nc2cccc(Cl)c2)N=CN2CCN=C12	> 200 µg/mL	> 200 µg/mL	> 200 µg/mL
CCOC(=O)C1=C(Nc2ccccc2OC)N=C(c2ccccc2)N2CCN=C12	> 200 µg/mL	> 200 µg/mL	> 200 µg/mL
CCOC(=O)C1=C(NCc2ccccc2)N=CN2CCN=C12	100 µg/mL (≈ 335 µM)	20 µg/mL (≈ 67 µM)	20 µg/mL (≈ 67 µM)
CCOC(=O)C1=C(Nc2ccc(OC)cc2)N=CN2CCN=C12	20 µg/mL (≈ 63.6 µM)	2 µg/mL (≈ 6.36 µM)	2 µg/mL (≈ 6.36 µM)
CCOC(=O)C1=C(Nc2ccc(F)cc2)N=CN2CCN=C12	20 µg/mL (≈ 66.2 µM)	5 µg/mL (≈ 16.5 µM)	5 µg/mL (≈ 16.5 µM)
CO[C@H]1/C=C/O[C@@]2(C)Oc3c(C)c(O)c4c(c3C2=O)C2=NC3(CCN(CC(C)C)CC3)NC2=C(NC(=O)/C(C)=C\C=C\[C@H](C)[C@H](O)[C@@H](C)[C@@H](O)[C@@H](C)[C@H](OC(C)=O)[C@@H]1C)C4=O [RIFABUTIN]	0.05 µg/mL (≈ 0.059 µM)	0.05 µg/mL (≈ 0.059 µM)	0.05 µg/mL (≈ 0.059 µM)
CCOC(=O)C1=C(Nc2ccccc2F)N=CN2CCN=C12	50 µg/mL (≈ 165 µM)	5 µg/mL (≈ 16.5 µM)	5 µg/mL (≈ 16.5 µM)
CCOC(=O)C1=C(Nc2ccccc2OC)N=CN2CCN=C12	> 200 µg/mL	> 200 µg/mL	> 200 µg/mL
CCOC(=O)C1=C(Nc2ccccc2Cl)N=CN2CCN=C12	> 200 µg/mL	> 200 µg/mL	> 200 µg/mL
CCOC(=O)C1=C(Nc2ccc(F)cc2)N=C(c2ccccc2)N2CCN=C12	20 µg/mL (≈ 52.9 µM)	5 µg/mL (≈ 13.2 µM)	5 µg/mL (≈ 13.2 µM)
CCOC(=O)C1=C(Nc2ccccc2Cl)N=C(c2ccccc2)N2CCN=C12	> 200 µg/mL	> 200 µg/mL	> 200 µg/mL
CCOC(=O)C1=C(NC)N=CN2CCN=C12	> 200 µg/mL	> 200 µg/mL	> 200 µg/mL

SMILES	MIC [1]	MIC [2]	MIC [3]
CCOC(=O)C1=C(Nc2ccc(OC)cc2)N=C(c2ccccc2)N2CCN=C12	50 µg/mL (≈ 128 µM)	5 µg/mL (≈ 12.8 µM)	5 µg/mL (≈ 12.8 µM)
CCNC1=C(C(=O)OCC)C2=NCCN2C=N1	> 200 µg/mL	> 200 µg/mL	> 200 µg/mL
CCOC(=O)C1=C(NC)N=C(c2ccccc2)N2CCN=C12	> 200 µg/mL	> 200 µg/mL	> 200 µg/mL
CCOC(=O)C1=C(Nc2cccc(C(F)(F)F)c2)N=CN2CCN=C12	> 200 µg/mL	100 µg/mL (≈ 284 µM)	100 µg/mL (≈ 284 µM)
CCOC(=O)C1=C(Nc2cccc(Cl)c2)N=C(c2ccccc2)N2CCN=C12	> 200 µg/mL	> 200 µg/mL	> 200 µg/mL
CCOC(=O)C1=C(Nc2ccc(Br)cc2)N=CN2CCN=C12	100 µg/mL (≈ 275 µM)	50 µg/mL (≈ 138 µM)	50 µg/mL (≈ 138 µM)
CCOC(=O)C1=C(Nc2ccccc2)N=C(c2ccccc2)N2CCN=C12	100 µg/mL (≈ 277 µM)	50 µg/mL (≈ 139 µM)	50 µg/mL (≈ 139 µM)
CCOC(=O)C1=C(Nc2ccc(C)cc2)N=CN2CCN=C12	50 µg/mL (≈ 168 µM)	5 µg/mL (≈ 16.8 µM)	5 µg/mL (≈ 16.8 µM)
CCOC(=O)C1=C(Nc2ccccc2)N=CN2CCN=C12	50 µg/mL (≈ 176 µM)	20 µg/mL (≈ 70.3 µM)	20 µg/mL (≈ 70.3 µM)
CCOC(=O)C1=C(Nc2ccccc2F)N=C(c2ccccc2)N2CCN=C12	> 200 µg/mL	> 200 µg/mL	> 200 µg/mL
CCOC(=O)C1=C(Nc2ccc(Cl)cc2)N=C(c2ccccc2)N2CCN=C12	50 µg/mL (≈ 127 µM)	20 µg/mL (≈ 50.7 µM)	20 µg/mL (≈ 50.7 µM)
NCC[C@H](O)C(=O)N[C@@H]1C[C@H](N)[C@@H](O[C@H]2O[C@H](CN)[C@@H](O)[C@H](O)[C@H]2O)[C@H](O)[C@H]1O[C@H]1O[C@H](CO)[C@@H](O)[C@H](N)[C@H]1O [AMIKACIN]	2 µg/mL (≈ 3.42 µM)	2 µg/mL (≈ 3.42 µM)	2 µg/mL (≈ 3.42 µM)
CCOC(=O)C1=C(Nc2ccccc2C)N=CN2CCN=C12	> 200 µg/mL	> 200 µg/mL	> 200 µg/mL
CCOC(=O)C1=C(Nc2ccccc2C)N=C(c2ccccc2)N2CCN=C12	> 200 µg/mL	100 µg/mL (≈ 267 µM)	100 µg/mL (≈ 267 µM)
CCNC1=C(C(=O)OCC)C2=NCCN2C(c2ccccc2)=N1	> 200 µg/mL	> 200 µg/mL	> 200 µg/mL
CCOC(=O)C1=C(Nc2ccc(Cl)cc2)N=CN2CCN=C12	20 µg/mL (≈ 62.7 µM)	5 µg/mL (≈ 15.7 µM)	5 µg/mL (≈ 15.7 µM)

— ChEMBL document CHEMBL1154153, “Design, synthesis and antimycobacterial activity of some novel imidazo[1,2-c]pyrimidines” (2009)
